UHRF1 binding: UHRF1 methyl-DNA binding inhibition; Q96T88; UHRF1 binding to methylated oligo, TR-FRET; inhibition, % at 4.4 µM; 0.75% of 370,000 active; in the data active = inhibition above about 21%;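 also: UHRF1 SRA domain binding a hemimethylated CpG hairpin DNA probe; 0% = median of test compound wells and 100% = reference inhibitor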
LEDGF integ inh: blocks HIV-1 LEDGF/p75-dependent DNA integration. TR-FRET IN-LEDGF/p75 DNA integration, Eu/Cy5. inhibition, % at 3.7 µM. 0.64% of 370,000 active. AID 743269;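 active = inhibition above the screen-wide mean plus 3 SD, cut at about 13% in these data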;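 also: signal is the Cy5 over europium emission ratio at 671 and 618 nm; 0% = plate median of compound wells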
Rin1-Abl PPI inh: inhibitors of human Rin1-Abl protein interaction; P00519+Q13671; TR-FRET Rin1/Abl binding, biochemical; inhibition, % at 7.35 µM; 0.4% of 360,000 active; in the data active = inhibition above about 5%, passing the limit was not always enough
Target sequence (P00519 whole entry, looked up): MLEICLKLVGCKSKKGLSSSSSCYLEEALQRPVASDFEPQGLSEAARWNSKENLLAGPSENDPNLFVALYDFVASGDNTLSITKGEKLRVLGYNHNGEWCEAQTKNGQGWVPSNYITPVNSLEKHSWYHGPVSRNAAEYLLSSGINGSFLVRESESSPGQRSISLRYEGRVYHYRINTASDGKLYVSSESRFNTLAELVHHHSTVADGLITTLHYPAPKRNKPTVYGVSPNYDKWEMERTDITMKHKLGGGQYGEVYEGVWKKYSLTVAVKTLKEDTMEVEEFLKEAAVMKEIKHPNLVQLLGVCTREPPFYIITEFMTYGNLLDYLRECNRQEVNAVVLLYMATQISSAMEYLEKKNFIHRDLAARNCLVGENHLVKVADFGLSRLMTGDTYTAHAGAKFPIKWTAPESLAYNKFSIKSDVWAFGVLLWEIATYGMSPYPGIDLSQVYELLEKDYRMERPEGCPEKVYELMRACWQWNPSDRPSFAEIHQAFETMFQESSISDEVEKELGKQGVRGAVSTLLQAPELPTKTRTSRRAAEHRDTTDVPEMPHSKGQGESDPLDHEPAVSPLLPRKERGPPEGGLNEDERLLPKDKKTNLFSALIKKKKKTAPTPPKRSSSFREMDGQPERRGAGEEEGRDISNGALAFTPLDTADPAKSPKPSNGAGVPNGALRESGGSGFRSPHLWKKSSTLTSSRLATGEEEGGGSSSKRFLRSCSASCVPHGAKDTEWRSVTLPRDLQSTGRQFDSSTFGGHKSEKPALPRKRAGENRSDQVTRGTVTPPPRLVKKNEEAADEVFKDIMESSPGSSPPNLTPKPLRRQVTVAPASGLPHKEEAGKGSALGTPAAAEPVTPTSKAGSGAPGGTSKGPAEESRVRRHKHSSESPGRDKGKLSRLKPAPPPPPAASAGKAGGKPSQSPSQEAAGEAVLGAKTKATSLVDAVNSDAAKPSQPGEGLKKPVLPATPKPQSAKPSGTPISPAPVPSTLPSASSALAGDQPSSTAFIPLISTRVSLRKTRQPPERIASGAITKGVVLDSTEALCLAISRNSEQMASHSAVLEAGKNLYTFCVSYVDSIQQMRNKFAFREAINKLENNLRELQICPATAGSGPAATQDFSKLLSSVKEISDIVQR
Target sequence (Q13671 whole entry, looked up): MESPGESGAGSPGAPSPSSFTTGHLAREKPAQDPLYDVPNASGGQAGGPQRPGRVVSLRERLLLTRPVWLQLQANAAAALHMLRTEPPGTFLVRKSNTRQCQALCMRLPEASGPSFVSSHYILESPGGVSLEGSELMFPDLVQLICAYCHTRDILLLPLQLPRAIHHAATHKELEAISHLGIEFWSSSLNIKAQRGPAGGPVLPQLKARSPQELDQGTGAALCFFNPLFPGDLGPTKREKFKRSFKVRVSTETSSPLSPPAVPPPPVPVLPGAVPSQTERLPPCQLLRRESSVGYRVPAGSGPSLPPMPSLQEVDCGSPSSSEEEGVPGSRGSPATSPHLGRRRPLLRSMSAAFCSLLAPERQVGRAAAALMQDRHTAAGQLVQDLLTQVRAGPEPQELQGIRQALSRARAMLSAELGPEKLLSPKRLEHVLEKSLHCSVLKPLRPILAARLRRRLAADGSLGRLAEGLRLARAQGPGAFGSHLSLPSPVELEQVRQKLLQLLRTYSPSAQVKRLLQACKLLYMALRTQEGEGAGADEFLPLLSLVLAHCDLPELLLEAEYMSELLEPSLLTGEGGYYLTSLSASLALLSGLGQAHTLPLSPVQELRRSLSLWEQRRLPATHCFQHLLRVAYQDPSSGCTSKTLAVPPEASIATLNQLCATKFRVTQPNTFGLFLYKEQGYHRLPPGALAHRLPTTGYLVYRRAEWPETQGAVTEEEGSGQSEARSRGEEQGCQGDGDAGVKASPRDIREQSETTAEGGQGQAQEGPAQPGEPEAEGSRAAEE
MBD2 DNA inh: MBD2-methylated oligo binding inhibition | Q9UBB5 | TR-FRET, MBD2 binding to methylated oligonucleotide | inhibition, % at 4.4 µM | 0.31% of 370,000 active; in the data active = inhibition above about 13%
TDP2 inh: TDP2 (human) inhibition, absorbance primary screen | AID 720702 | O95551 | 0.34% of 370,000 active | recombinant TDP2, T5PNP hydrolysis, p-nitrophenol absorbance 415 nm | inhibition, % at 12.8 µM;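 active = inhibition above the mean of all tested compounds plus 3 SD, set per campaign, cut at about 25% in these data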;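 also: 0% = DMSO with enzyme and 100% = buffer with substrate but no TDP2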
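Evaluation: % inhibition relative to enzyme-containing and enzyme-free wells. Material: recombinant human TDP2. Benchmarks: enzyme-free and DMSO wells. Timing: enzyme reaction with compound for 2 h at 37 °C. Compound dosing: 12.8 µM only. Measured by: p-Nitrophenol epi absorbance. Reagent: T5PNP substrate at 5 mM, a TopII-DNA adduct mimic. Replication: single well per compound.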
Active calls of the source: *; nt = no result given. This is a sample that favours compounds with a hit; in the whole collection about 1.9% have one here.

SMILES | UHRF1 binding | LEDGF integ inh | Rin1-Abl PPI inh | MBD2 DNA inh | TDP2 inh
COc1ccc(OC)c(NC(=O)COC(=O)CCS(=O)(=O)c2ccc(Cl)cc2)c1 | 21* | 5 | 3 | 4 | -11
Cc1ccc(NC(=O)CN2C(=O)N/C(=C/c3cc(C)n(-c4cccc(C(=O)O)c4)c3C)C2=O)cc1 | 37* | 26* | 2 | 8 | -11
O=C(NC1CCCCN(Cc2cccc(C(F)(F)F)c2)C1=O)C1C2CC3CC(C2)CC1C3 (configuration not stated) | 1 | 0 | nt | -3 | -4
CC(=O)N1CCOCC1c1cc(C(=O)Nc2ccccc2)no1 (configuration not stated) | -1 | -3 | -2 | 3 | -1
CCCOc1ccccc1C1CC(=O)Nc2cc3c(cc21)OCCO3 (configuration not stated) | nt | nt | 0 | nt | nt
c1ccc(CCNc2nc3ccccc3s2)cc1 | 21* | 0 | -4 | 5 | 4
COc1cccc(OC)c1C(=O)Oc1ccc2c(c1)O/C(=C\c1ccncc1)C2=O | 37* | 0 | -2 | -5 | 1
CCOC(=O)[C@]12CCCC=C1N(Cc1ccc(OC)cc1)C(=O)[C@@H]2CC(=O)NCc1cccc(C(F)(F)F)c1 | 1 | -1 | nt | -8 | -20
Cc1ccc(Cc2c(-c3ccc(Cl)cc3)nc3cc(C)ccn23)cc1 | 22* | 4 | 4 | 1 | -15
COc1ccc2cc(C(=O)NCc3ccco3)c(=O)oc2c1 | -12 | 3 | -2 | 0 | -6
CCOc1ccccc1C1CC(=O)Nc2cc3c(cc21)OCCO3 (configuration not stated) | 23* | 5 | 2 | -2 | -1
CCCCN1CCN(C(=O)C2CCN(S(=O)(=O)c3ccc4[nH]c(=O)oc4c3)CC2)CC1 | -1 | 2 | nt | 2 | 6
Cc1cc(C)cc(NC(=O)COC(=O)CC2CCCC2)c1 | 32* | 2 | 2 | 0 | -2
Cc1cc(/C=C(/C#N)c2nc3ccccc3[nH]2)c(C)n1-c1ccccc1C(=O)O | -2 | 1 | -2 | -10 | -15
O=C(NN1CC(C(=O)OCc2ccccc2F)CC1=O)c1ccccc1 (configuration not stated) | 22* | 0 | 3 | 5 | 1
O=C(NCCN1CCCCC1)Nc1ccc(F)cc1F | 23* | -5 | -1 | -4 | 4
COc1ccc(CCN2C(=O)COc3ccccc3C2C(=O)NCc2ccccc2)cc1OC (configuration not stated) | 23* | 1 | nt | 2 | 0
CC(=O)c1cc(-c2cc(C(F)(F)F)cc(C(F)(F)F)c2)c(=O)n2c1CCC2 | -3 | 3 | nt | -5 | 2
COc1ccc(C(=O)C(=NN)c2ccccc2)cc1 | 2 | 2 | -6 | -1 | 6
Oc1ccc(/C=N\Nc2cc(N3CCOCC3)nc(N3CCOCC3)n2)c(O)c1 | -3 | 3 | -1 | -9 | -10
O=C(Nc1cccc(NC(=O)c2ccc([N+](=O)[O-])o2)c1)c1ccco1 | -2 | -3 | 0 | 0 | 7
CCOc1cc(/C=C\c2[nH]c(=O)[nH]c(=O)c2[N+](=O)[O-])ccc1OC(C)CC (configuration not stated) | 0 | -1 | nt | 4 | -1
N/C(=N\OC(=O)/C=C/c1ccccc1)c1ccccn1 | 24* | -3 | 0 | 3 | -2
Cn1c(=O)n(Cc2ccc(Br)cc2)c2ccccc21 | 23* | 4 | 2 | 4 | -6
COc1ccc(CCNC(=O)c2cnn(-c3ccccc3)c2N)cc1OC | -2 | 7 | nt | 3 | 1
SMILES | UHRF1 binding | LEDGF integ inh | Rin1-Abl PPI inh | MBD2 DNA inh | TDP2 inh
CC(C)(C)c1ccc(C(=O)NC(=S)N2CCCC2)cc1 | -4 | 3 | 0 | 2 | -15
Oc1ccccc1C=Nn1c(-c2ccccc2F)n[nH]c1=S | 3 | 3 | nt | -2 | -4
Cc1c(C)n(C(=O)CSc2nc3ccccc3[nH]2)c2ccccc12 | 47* | 3 | -1 | 9 | 5
C=CC[C@@H]1NN2C(=O)[C@@H](CCc3ccccc3)[C@@H]3c4ccccc4C=NN3[C@@H]2c2ccccc21 | 83* | 2 | nt | 5 | 11
CC(C(=O)N1CCc2ccccc21)N(C)CC(=O)Nc1ccccc1Cl (configuration not stated) | 33* | 1 | 4 | -2 | -1
CCCCn1c(N)c(N(CCOC)C(=O)c2ccc(C)o2)c(=O)[nH]c1=O | 22* | 0 | 1 | 3 | 9
COc1ccc(C2SCC(=O)N2c2ccc(F)cc2)cc1 (configuration not stated) | 1 | 2 | 4 | 1 | 3
Cc1ccc(/C=C/C(=O)N2CCc3ccccc32)o1 | 31* | 9 | -2 | 13 | -1
O=C(NCCc1ccccc1)OCc1cn(Cc2cccc(F)c2F)nn1 | 6 | 1 | nt | -3 | 0
CCOC(=O)C1CCCN(c2c(C(=O)c3ccccc3)cnc3ccccc23)C1 (configuration not stated) | 38* | 2 | -1 | 4 | 2
COc1cccc2c1C(=O)c1c(O)c3c(c(O)c1C2=O)C[C@@](O)(C(=O)CO)C[C@@H]3O[C@H]1C[C@H](N)[C@H](O)[C@H](C)O1 | 94* | 13 | -24 | 110* | 6
COc1ccccc1NS(=O)(=O)c1cccc(C(=O)N2CCCCCCC2)c1 | -2 | -2 | 2 | -2 | -3
Cc1cccc(C(=O)Nc2c(-c3ccc(C(F)(F)F)cc3)nc3ncccn23)c1 | 1 | 5 | nt | -3 | -5
Cc1ccccc1N(CC(=O)N1CCN(Cc2ccccc2)CC1)S(C)(=O)=O | 21* | 0 | -3 | 7 | 10
CC1CN(c2nc3ccccc3nc2SCC(=O)N2CCN(S(=O)(=O)c3ccc(F)cc3)CC2)CC(C)O1 (configuration not stated) | 0 | -2 | nt | -2 | -1
CCOc1ccc(NC(=O)CN2CCCN(c3ccc(OC)cc3)CC2)cc1 | -1 | 0 | nt | 2 | 12
Oc1ccc(N=Nc2ccc3c(c2)OCCO3)c2ncccc12 | -6 | 3 | 9.2* | -7 | -10
CCCCN(C(=O)c1ccc(Cl)c([N+](=O)[O-])c1)c1c(N)n(CCC)c(=O)[nH]c1=O | 29* | -1 | 0 | 0 | -5
CN(CCOC(=O)CSc1ccccc1)C1CN(Cc2cn(Cc3ccccc3F)nn2)S(=O)(=O)C1 (configuration not stated) | 0 | 1 | nt | -5 | 14
COc1ccc(Cn2c(C)nc3c(c2=O)c2nc4ccccc4nc2n3Cc2ccco2)cc1 | 17 | 14* | -1 | 18* | 0
CN1CCN(CCCNc2nc3ccccc3c3nc(-c4ccccc4)nn23)CC1 | 6 | -3 | -2 | 3 | 1
O=C1CCCC/C1=C\Nc1ccc(O)cc1 | -4 | 11 | -1 | -7 | 4
O=C(NCc1cc(Cl)cc(Cl)c1)c1ccc2nc(COCCO)[nH]c2c1 | 21* | 0 | -3 | 1 | 8
COC(=O)CCCCC1SCC2NC(=O)NC21O (configuration not stated) | -1 | 41* | 87* | 0 | 7
